Tests used:
[1] = Displacement of [3H]ditolylguanidine from sigma 2 receptor in rat liver membrane by competitive binding assay; assay type: cell membranes
Summary of the method: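 Sigma-2 competition binding used rat liver membranes with [3H]ditolylguanidine as radioligand. 10 µM dextrallorphan was present to mask sigma-1 sites. Ki was derived by Cheng–Prusoff from at least three independent experiments, each in triplicate, and is reported as mean ± SD.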

[2] = target: Sigma non-opioid intracellular receptor 1 (Rattus norvegicus, UniProt Q9R0C9); experiment: Displacement of (+)-[3H]pentazocine from sigma 1 receptor in rat brain membranes by competitive binding assay; assay type: cell membranes
Sequence of Sigma non-opioid intracellular receptor 1 (Q9R0C9 whole entry): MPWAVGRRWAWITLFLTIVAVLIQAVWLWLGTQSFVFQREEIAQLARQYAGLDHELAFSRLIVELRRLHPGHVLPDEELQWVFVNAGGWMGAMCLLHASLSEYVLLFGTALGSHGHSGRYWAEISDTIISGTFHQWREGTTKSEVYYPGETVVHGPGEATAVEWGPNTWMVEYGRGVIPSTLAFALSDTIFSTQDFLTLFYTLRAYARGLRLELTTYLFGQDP
Summary of the method: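 Sigma-1 competition binding used rat brain membranes as receptor material with (+)-[3H]pentazocine as radioligand. Ki was derived by Cheng–Prusoff from at least three independent experiments, each in triplicate, and is reported as mean ± SD.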

Compound `Fc1ccc(CN2CCN(Cc3ccc4c(c3)OCO4)CC2)cc1` has a Ki [1] of 52.2 nM and a Ki [2] of 0.85 nM.

`Brc1ccc(CN2CCN(Cc3ccc4c(c3)OCO4)CC2)cc1` gave a Ki [1] of 40.5 nM and a Ki [2] of 0.78 nM.

For `Ic1ccc(CN2CCN(Cc3ccc4c(c3)OCO4)CC2)cc1`, the Ki [1] was 61.1 nM and the Ki [2] was 0.8 nM.

Reference: ChEMBL document CHEMBL1772977, “Synthesis and biological evaluation of novel 4-benzylpiperazine ligands for sigma-1 receptor imaging” (Bioorg Med Chem, 2011)
